The source made the active and inactive calls. No cut-off for these calls is given here.

We go through four compounds from ChEMBL document CHEMBL3244350, “Antitumor and antiinflammatory agents: N-benzoyl-protected cyanomethyl esters of amino acids” (J Med Chem, 1979).

The subject of data set [1] is Mus musculus. The experiment in a line: Immunosuppressive activity in mouse splenic lymphocytes isolated from 0.1 mg, ip on days 2,3 and 4 treated CF1 mouse assessed as reduction in sheep red blood cell antigen-induced plaque-forming response (reference value: 100%). Set-up: scale not given: the % may be the effect or the level left.
Data set [2] relates to Mus musculus. The experiment in a line: Immunosuppressive activity in mouse splenic lymphocytes isolated from 25 mg/kg, ip on days 2,3 and 4 treated CF1 mouse assessed as reduction in sheep red blood cell antigen-induced plaque-forming response (reference value: 100%). Also noted: scale not given: the % may be the effect or the level left. Particulars: route intraperitoneal.

Data set [3] deals with Mus musculus. The data set can be described thus: Antitumor activity against mouse P388 cells allografted in DBA/2 mouse assessed as host survival on day 7 at 20 mg/kg, ip qd for 2 weeks. The format is functional. Particulars: route intraperitoneal. An outline of the steps: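 P388 leukemia in male DBA/2 mice (20 g): 10⁶ cells implanted on day 0. Compounds were given ip at 20 (mg/kg)/day for 2 weeks. Survival was expressed as T/C by the NIH protocol; T/C > 120 counted as significant. 5-Fluorouracil was the internal standard.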

Data set [4] has as its system Mus musculus. The experiment in a line: Antitumor activity against mouse P388 cells allografted in DBA/2 mouse assessed as tumor growth inhibition at 20 mg/kg, ip qd for 2 weeks (reference value: 100%). Type of data set: functional. The settings on record: route intraperitoneal. An outline of the steps:
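DBA/2 male mice (20 g) implanted with 10^6 P-388 cells on day 0, then dosed ip at 20 mg/kg/day for 2 weeks. T/C computed by the NIH protocol; T/C ≥120 counted as significant. 5-Fluorouracil served as internal standard.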

Data set [5] concerns Mus musculus. The data set can be described thus: Antiinflammatory activity in CF1 mouse assessed as increase in foot weight at 20 mg/kg, ip administered 3 hrs and 30 mins prior to carrageenan-challenge measured after 3 hrs (reference value: 97 +/- 10 mg). The format is functional. The settings on record: route intraperitoneal.
The subject of data set [6] is Mus musculus. The experiment in a line: Antiinflammatory activity in CF1 mouse assessed as inhibition of carrageenan-induced paw edema at 20 mg/kg, ip administered 3 hrs and 30 mins prior to carrageenan-challenge measured after 3 hrs (reference value: 0%). The format is functional. The settings on record: route intraperitoneal.
The test system of data set [7] is Mus musculus. The data set can be described thus: Antiinflammatory activity in CF1 mouse assessed as increase in foot weight at 10 mg/kg, ip administered 3 hrs and 30 mins prior to carrageenan-challenge measured after 3 hrs (reference value: 97 +/- 10 mg). The format is functional. Particulars: route intraperitoneal.
In data set [8] the test system is Mus musculus. The experiment in a line: Antiinflammatory activity in CF1 mouse assessed as inhibition of carrageenan-induced paw edema at 10 mg/kg, ip administered 3 hrs and 30 mins prior to carrageenan-challenge measured after 3 hrs (reference value: 0%). Type of data set: functional. Particulars: route intraperitoneal. In general terms: The carrageenan paw model is a standard test of acute inflammation.

Data set [9] deals with Mus musculus. The experiment in a line: Analgesic activity in CF1 mouse assessed as inhibition of acetic acid-induced writhing reflex measured for 10 mins at 20 mg/kg,ip administration 5 mins prior to test by […]. Type of data set: functional, organism-based. Also noted: dose 20 mg/kg. Background: An intraperitoneal irritant provokes the stretching counted in writhing tests.

Data set [10] has as its system Mus musculus. The experiment in a line: Analgesic activity in CF1 mouse assessed as inhibition of acetic acid-induced pain measured for 10 mins at 2.5 mg/kg,ip administration 5 mins prior to test by […]. The format is functional, organism-based. Also noted: dose 2.5 mg/kg.
For data set [11], the system named is Mus musculus. The experiment in a line: Antitumor activity against mouse EAC allografted in CF1 mouse assessed as host survival on day 7 at 20 mg/kg, ip qd for 7 days. The format is functional, organism-based. Also noted: dose 20 mg/kg.
Data set [12] has as its system Rattus norvegicus. The data set can be described thus: Antipyretic activity in Sprague-Dawley rat assessed as decrease in yeast/mycobacterium butyricum-induced increase temperature at 5 mg/kg, ip. The format is functional, organism-based. Also noted: dose 5 mg/kg.
Data set [13] has as its system Mus musculus. The experiment in a line: Antitumor activity against mouse EAC allografted in CF1 mouse assessed as tumor growth inhibition at 20 mg/kg, ip qd for 7 days (reference value: 0%). Type of data set: functional. The settings on record: 168 h, route intraperitoneal.
The species entered for data set [14] is Mus musculus. The data set can be described thus: Toxicity in CF1 mouse. Type of data set: organism-based. The settings on record: in vivo.
Data set [15] deals with Mus musculus. The data set can be described thus: Antitumor activity against mouse EAC allografted in CF1 mouse assessed as ascrit fluid volume at 20 mg/kg, ip qd for 7 days (reference value: 6.63 +/- 1.24 mL). Type of data set: functional. Particulars: route intraperitoneal.
The subject of data set [16] is Rattus norvegicus. The experiment in a line: Antipyretic activity in Sprague-Dawley rat assessed as decrease in yeast/mycobacterium butyricum-induced increase temperature at 2.5 mg/kg, ip. Type of data set: functional, organism-based. Set-up: dose 2.5 mg/kg.
The subject of data set [17] is Mus musculus. The experiment in a line: Analgesic activity in CF1 mouse assessed as inhibition of acetic acid-induced pain measured for 10 mins at 5 mg/kg,ip administration 5 mins prior to test by […]. Type of data set: functional, organism-based. Set-up: dose 5 mg/kg. (Hot-plate and tail-flick tests time the reaction to a heat stimulus.)
Data set [18] can be described thus: Acute toxicity in CF1 mouse. Type of data set: organism-based. Particulars: in vivo.

`N[C@@H](Cc1ccc(N(CCCl)CCCl)cc1)C(=O)O` [MELPHALAN]: the Activity is listed as 51% with Mus musculus [1] and 100% in the data set on Mus musculus [2].

One may read the inhibition in vivo as the percentage by which the read-out fell short of the control. Regarding `COc1ccc2c(c1)c(CC(=O)O)c(C)n2C(=O)c1ccc(Cl)cc1` [INDOMETHACIN], the Survival in the data set on Mus musculus [3] is 9.66 days. The T/C in the data set with Mus musculus [4] stood at 100. In addition, the Activity is recorded as 97 mg with Mus musculus [5] and 23 mg with Mus musculus [7]. In addition, in the data set on Mus musculus [6], the inhibition in vivo at 20 mg/kg was 0%. Besides, in the data set with Mus musculus [8], the inhibition in vivo at 10 mg/kg turned out to be 74%.

As to `N#CCOC(=O)[C@H](Cc1ccccc1)NC(=O)OCc1ccccc1`, in the data set with Mus musculus [9], the inhibition entry is “Active”. The result in the data set with Mus musculus [10], in the data set on Rattus norvegicus [12], in the data set on Rattus norvegicus [16] and in the data set with Mus musculus [17] was inactive. Besides, in the data set on Mus musculus [11], the result was Active. Moreover, the inhibition in vivo at 20 mg/kg in the data set with Mus musculus [13] amounted to 99.9%; in the data set on Mus musculus [6] it was 55%. Further, the Survival in the data set with Mus musculus [3] was 6.6 days. For the same compound, the Activity result is “Non-toxic” in the data set filed under Mus musculus [14], 39 mg with Mus musculus [5], 0.2 mL in the data set with Mus musculus [15] and 86% in the data set with Mus musculus [2]. For the same compound, the T/C in the data set on Mus musculus [4] stood at 68.

What is called LD50 is the dose at which mortality reaches 50%. For the compound `Cc1ccc(S(=O)(=O)N[C@@H](Cc2ccccc2)C(=O)CCl)cc1` [TPCK], the inhibition in vivo at 20 mg/kg in the data set on Mus musculus [13] was found to be 100%; in the data set on Mus musculus [6], 56%. In addition, the figures for the Activity with Mus musculus [5] and in the data set on Mus musculus [15] were 31 mg and 0.01 mL, respectively. This compound had an LD50 in [18] of 210 µmol/kg.
